{
  "source": "ChEMBL document CHEMBL1255389",
  "about": "“Exploiting the drug-activating properties of a novel trypanosomal nitroreductase” (Antimicrob Agents Chemother, 2010)",
  "key": {"Trypanosoma brucei [1]": {"tested_on": "Trypanosoma brucei", "assay": "Antiparasitic activity against Trypanosoma brucei BSF after 3 days by Alamar blue assay", "format": "functional, organism-based", "settings": "72 h", "procedure,_shortened": "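BSF trypomastigotes (MITat 427, clone 221a) were seeded at 1 × 10^3 ml−1 in modified Iscove's medium with tetracycline-free FCS, across a range of compound concentrations. Plates ran 3 days at 37°C, then Alamar blue was added for 16 h. Fluorescence was read at ex 530/em 585 nm and IC50 determined.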"}, "THP-1": {"tested_on": "THP-1", "assay": "Cytotoxicity against human THP1 cells after 6 days by Alamar blue assay", "format": "cell-based", "settings": "THP-1, 144 h", "procedure,_shortened": "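THP-1 cells were grown in RPMI 1640 with 10% tetracycline-free FCS and 20 mM HEPES. They were seeded at 1 × 10^4 ml−1 across a range of compound concentrations and incubated 6 days at 37°C, 5% CO2.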"}, "Trypanosoma brucei [2]": {"tested_on": "Trypanosoma brucei", "assay": "Antiparasitic activity against Trypanosoma brucei BSF overexpressing NTR gene after 3 days by Alamar blue assay", "format": "functional, organism-based", "settings": "72 h", "procedure,_shortened": "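Parasite lines were heterozygous NTR+/− (kept on 2 μg ml−1 puromycin) or TbNTR-overexpressing (kept on 2.5 μg ml−1 hygromycin plus 1 μg ml−1 phleomycin). Tetracycline at 1 μg ml−1 was added for induction where appropriate. Cells were seeded at 1 × 10^3 ml−1 and grown 3 days at 37°C, followed by Alamar blue for 16 h. Fluorescence IC50s were compared with control cells.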"}, "[3]": {"assay": "Therapeutic index, ratio of IC50 against human THP1 cells to IC50 against Trypanosoma brucei", "format": "cell-based, THP-1", "settings": "read-out: Ratio IC50", "procedure,_shortened": "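Index was calculated as THP-1 IC50 divided by T. brucei BSF IC50. THP-1 IC50 came from 6-day Alamar blue assays, and parasite IC50 from 3-day Alamar blue assays, both at 37°C.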"}, "Trypanosoma brucei [4]": {"tested_on": "Trypanosoma brucei", "settings": "100 uM"}, "Trypanosoma brucei [5]": {"tested_on": "Trypanosoma brucei"}, "Trypanosoma brucei [6]": {"tested_on": "Trypanosoma brucei", "remark": "listed apart in the source"}},
  "note": "pIC50: −log10 of the molar value.",
  "data": [
    {"smiles": "NP(=O)(OCc1ccc([N+](=O)[O-])cc1F)N(CCCl)CCCl", "note": "(configuration not stated)", "values": [
      {"measurement": "pIC50", "setting": "Trypanosoma brucei [1]", "value": 6.57},
      {"measurement": "pIC50", "setting": "THP-1", "value": 4.69}
    ]},
    {"smiles": "Nc1nc(N)nc(Nc2ccc([As]3SCC(CO)S3)cc2)n1", "note": "(configuration not stated) [MELARSOPROL]", "values": [
      {"measurement": "pIC50", "setting": "Trypanosoma brucei [2]", "value": 5.40}
    ]},
    {"smiles": "O=[N+]([O-])c1ccc([C@@H]2CCO[P@](=O)(N(CCCl)CCCl)N2)cc1", "values": [
      {"measurement": "pIC50", "setting": "Trypanosoma brucei [1]", "value": 5.74},
      {"measurement": "pIC50", "setting": "THP-1", "value": 4.19},
      {"measurement": "selectivity ratio", "setting": "[3]", "value": 36}
    ]},
    {"smiles": "CC(C)(C(=O)N[C@@H]1CCN[P@@](=O)(N(CCCl)CCCl)O1)c1ccccc1[N+](=O)[O-]", "values": [
      {"measurement": "pIC50", "setting": "Trypanosoma brucei [1]", "value": 5.74},
      {"measurement": "pIC50", "setting": "THP-1", "value": 4.19},
      {"measurement": "selectivity ratio", "setting": "[3]", "value": 36}
    ]},
    {"smiles": "COc1cc(COP(N)(=O)N(CCCl)CCCl)ccc1[N+](=O)[O-]", "note": "(configuration not stated)", "values": [
      {"measurement": "pIC50", "setting": "Trypanosoma brucei [1]", "value": 5.74},
      {"measurement": "pIC50", "setting": "THP-1", "value": 4.19},
      {"measurement": "selectivity ratio", "setting": "[3]", "value": 36}
    ]},
    {"smiles": "NP(=O)(OCc1c(F)cc([N+](=O)[O-])cc1F)N(CCCl)CCCl", "note": "(configuration not stated)", "values": [
      {"measurement": "pIC50", "setting": "Trypanosoma brucei [1]", "value": 8.15},
      {"measurement": "pIC50", "setting": "THP-1", "value": 5.16}
    ]},
    {"smiles": "CC(OP(N)(=O)N(CCCl)CCCl)c1ccc([N+](=O)[O-])cc1", "note": "(configuration not stated)", "values": [
      {"measurement": "pIC50", "setting": "Trypanosoma brucei [1]", "value": 5.74},
      {"measurement": "pIC50", "setting": "THP-1", "value": 4.19},
      {"measurement": "selectivity ratio", "setting": "[3]", "value": 36}
    ]},
    {"smiles": "NP(=O)(OCc1ccc([N+](=O)[O-])cc1Cl)N(CCCl)CCCl", "note": "(configuration not stated)", "values": [
      {"measurement": "pIC50", "setting": "Trypanosoma brucei [1]", "value": 8.10},
      {"measurement": "pIC50", "setting": "THP-1", "value": 5.00}
    ]},
    {"smiles": "O=[N+]([O-])c1ccc([C@@H]2CCN[P@@](=O)(N(CCCl)CCCl)N2)cc1", "values": [
      {"measurement": "pIC50", "setting": "Trypanosoma brucei [1]", "value": 5.74},
      {"measurement": "pIC50", "setting": "THP-1", "value": 4.19},
      {"measurement": "selectivity ratio", "setting": "[3]", "value": 36}
    ]},
    {"smiles": "O=[N+]([O-])c1ccc([C@@H]2CCO[P@@](=O)(N(CCCl)CCCl)N2)cc1", "values": [
      {"measurement": "pIC50", "setting": "Trypanosoma brucei [1]", "value": 5.74},
      {"measurement": "pIC50", "setting": "THP-1", "value": 4.19},
      {"measurement": "selectivity ratio", "setting": "[3]", "value": 36}
    ]},
    {"smiles": "Cc1cc(COP(N)(=O)N(CCCl)CCCl)ccc1[N+](=O)[O-]", "note": "(configuration not stated)", "values": [
      {"measurement": "pIC50", "setting": "Trypanosoma brucei [1]", "value": 5.74},
      {"measurement": "pIC50", "setting": "THP-1", "value": 4.19},
      {"measurement": "selectivity ratio", "setting": "[3]", "value": 36}
    ]},
    {"smiles": "NP(=O)(OCc1ccc([N+](=O)[O-])cc1)N(CCCl)CCCl", "note": "(configuration not stated)", "values": [
      {"measurement": "pIC50", "setting": "Trypanosoma brucei [1]", "value": 5.47},
      {"measurement": "pIC50", "setting": "THP-1", "value": 4.18}
    ]},
    {"smiles": "CC(C)(C(=O)N[C@@H]1CCN[P@](=O)(N(CCCl)CCCl)O1)c1ccccc1[N+](=O)[O-]", "values": [
      {"measurement": "pIC50", "setting": "Trypanosoma brucei [1]", "value": 5.74},
      {"measurement": "pIC50", "setting": "THP-1", "value": 4.19},
      {"measurement": "selectivity ratio", "setting": "[3]", "value": 36}
    ]},
    {"smiles": "O=[N+]([O-])c1ccc([C@@H]2CCN[P@](=O)(N(CCCl)CCCl)O2)cc1", "values": [
      {"measurement": "pIC50", "setting": "Trypanosoma brucei [1]", "value": 5.74},
      {"measurement": "pIC50", "setting": "THP-1", "value": 4.19},
      {"measurement": "selectivity ratio", "setting": "[3]", "value": 36}
    ]},
    {"smiles": "NP(=O)(OCc1ccccc1[N+](=O)[O-])N(CCCl)CCCl", "note": "(configuration not stated)", "values": [
      {"measurement": "pIC50", "setting": "Trypanosoma brucei [1]", "value": 5.74},
      {"measurement": "pIC50", "setting": "THP-1", "value": 4.19},
      {"measurement": "selectivity ratio", "setting": "[3]", "value": 36}
    ]},
    {"smiles": "O=[N+]([O-])c1ccc([C@@H]2CCN[P@](=O)(N(CCCl)CCCl)N2)cc1", "values": [
      {"measurement": "pIC50", "setting": "Trypanosoma brucei [1]", "value": 5.74},
      {"measurement": "pIC50", "setting": "THP-1", "value": 4.19},
      {"measurement": "selectivity ratio", "setting": "[3]", "value": 36}
    ]},
    {"smiles": "NP(=O)(OCc1ccc([N+](=O)[O-])cc1C(F)(F)F)N(CCCl)CCCl", "note": "(configuration not stated)", "values": [
      {"measurement": "pIC50", "setting": "Trypanosoma brucei [1]", "value": 6.83},
      {"measurement": "pIC50", "setting": "THP-1", "value": 4.72}
    ]},
    {"smiles": "NP(=O)(OCc1ccc([N+](=O)[O-])c(F)c1)N(CCCl)CCCl", "note": "(configuration not stated)", "values": [
      {"measurement": "pIC50", "setting": "Trypanosoma brucei [1]", "value": 5.49},
      {"measurement": "pIC50", "setting": "THP-1", "value": 4.75},
      {"measurement": "selectivity ratio", "setting": "[3]", "value": 6}
    ]},
    {"smiles": "CC1CS(=O)(=O)CCN1/N=C/c1ccc([N+](=O)[O-])o1", "note": "(configuration not stated) [NIFURTIMOX]", "values": [
      {"measurement": "Vmax", "setting": "Trypanosoma brucei [4]", "value": 423, "unit": "nmol/min"},
      {"measurement": "kcat/Km", "setting": "Trypanosoma brucei [5]", "value": 3.4, "unit": "M⁻¹ s⁻¹"},
      {"measurement": "Km", "setting": "Trypanosoma brucei [6]", "value": 53.1, "unit": "µM"},
      {"measurement": "pIC50", "setting": "Trypanosoma brucei [1]", "value": 5.74},
      {"measurement": "pIC50", "setting": "THP-1", "value": 4.19},
      {"measurement": "selectivity ratio", "setting": "[3]", "value": 36}
    ]},
    {"smiles": "NP(=O)(OCc1cccc([N+](=O)[O-])c1)N(CCCl)CCCl", "note": "(configuration not stated)", "values": [
      {"measurement": "pIC50", "setting": "Trypanosoma brucei [1]", "value": 5.74},
      {"measurement": "pIC50", "setting": "THP-1", "value": 4.19},
      {"measurement": "selectivity ratio", "setting": "[3]", "value": 36}
    ]},
    {"smiles": "COc1cc([N+](=O)[O-])ccc1COP(N)(=O)N(CCCl)CCCl", "note": "(configuration not stated)", "values": [
      {"measurement": "pIC50", "setting": "Trypanosoma brucei [1]", "value": 5.92},
      {"measurement": "pIC50", "setting": "THP-1", "value": 4.47},
      {"measurement": "selectivity ratio", "setting": "[3]", "value": 28}
    ]},
    {"smiles": "O=[N+]([O-])c1ccc([C@@H]2CCN[P@@](=O)(N(CCCl)CCCl)O2)cc1", "values": [
      {"measurement": "pIC50", "setting": "Trypanosoma brucei [1]", "value": 5.74},
      {"measurement": "pIC50", "setting": "THP-1", "value": 4.19},
      {"measurement": "selectivity ratio", "setting": "[3]", "value": 36}
    ]}
  ]
}
